Measured values taken from ChEMBL document CHEMBL1152134, “Synthetic chalcones as efficient inhibitors of Mycobacterium tuberculosis protein tyrosine phosphatase PtpA” (Bioorg Med Chem Lett, 2008).

Experiments:
[1] = molecular target: T1, Low molecular weight protein-tyrosine phosphatase A (Mycobacterium tuberculosis) (UniProt P9WIA1); assay: Inhibition of Mycobacterium tuberculosis recombinant protein tyrosine phosphatase assessed as enzyme activity at 25 uM; parameters: scale not given: the % may be the effect or the level left
T1 sequence (whole entry): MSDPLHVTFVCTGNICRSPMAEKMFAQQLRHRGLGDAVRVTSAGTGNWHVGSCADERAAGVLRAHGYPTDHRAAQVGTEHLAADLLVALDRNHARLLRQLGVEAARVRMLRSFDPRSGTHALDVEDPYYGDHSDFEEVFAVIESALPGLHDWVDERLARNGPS
Outline: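 His-tagged recombinant M. tuberculosis PtpA expressed from pET28a. Compound diluted in 25 mM bis-Tris–HCl pH 8.0, 20 mM imidazole pH 7.0, 40 mM DTT and 40 mM pNPP substrate; enzyme added to start. Incubated 20 min at 37 °C, absorbance at 410 nm read every 2 min. Controls: no enzyme; enzyme with DMSO. Percent activity averaged from two experiments in triplicate.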

[2] = molecular target: T2, Low molecular weight protein-tyrosine phosphatase A (Mycobacterium tuberculosis, UniProt P9WIA1); assay: Inhibition of Mycobacterium tuberculosis recombinant protein tyrosine phosphatase
T2 sequence (P9WIA1 whole entry): T1 sequence (whole entry)

O=C(/C=C/c1ccc2c(c1)OCO2)c1ccc(Br)cc1
Activity [1]: 86%

COc1cc(O)c(C(=O)/C=C/c2cccc(Cl)c2)c(OC)c1
Activity [1]: 87%

O=C(/C=C/c1cccc2ccccc12)c1ccccc1O
Activity [1]: 24%
IC50 [2]: 50.7 µM

O=C(/C=C/c1ccc2c(c1)OCO2)c1cccc([N+](=O)[O-])c1
Activity [1]: 74%

COc1ccc(OC)c(C(=O)/C=C/c2ccc3c(c2)OCO3)c1
Activity [1]: 91.3%

COc1ccc(OC)c(C(=O)/C=C/c2cccc3ccccc23)c1
Activity [1]: 54%
IC50 [2]: 39.5 µM

COc1cc(OC)c(C(=O)/C=C/c2cccc([N+](=O)[O-])c2)c(OC)c1
Activity [1]: 100%

O=C(/C=C/c1cccc2ccccc12)c1ccc([N+](=O)[O-])cc1
Activity [1]: 82%

COc1cc(OC)c(C(=O)/C=C/c2cccc(Cl)c2)c(OC)c1
Activity [1]: 98%

O=C(/C=C/c1ccc2ccccc2c1)c1ccc([N+](=O)[O-])cc1
Activity [1]: 89%

O=C(/C=C/c1ccc2ccccc2c1)c1cccc([N+](=O)[O-])c1
Activity [1]: 84%

O=C(/C=C/c1cccc2ccccc12)c1ccccc1
Activity [1]: 62.7%

COc1cc(OC)c(C(=O)/C=C/c2ccc(Cl)c(Cl)c2)c(OC)c1
Activity [1]: 99%

COc1cc(C(=O)/C=C/c2cccc3ccccc23)cc(OC)c1OC
Activity [1]: 102%

COc1cc(C(=O)/C=C/c2ccc3ccccc3c2)cc(OC)c1OC
Activity [1]: 109%

COc1cc(C(=O)/C=C/c2ccc3c(c2)OCO3)ccc1O
Activity [1]: 80%

COc1ccc(OC)c(C(=O)/C=C/c2ccc3ccccc3c2)c1
Activity [1]: 42.5%
IC50 [2]: 8.4 µM

O=C(/C=C/c1cccc2ccccc12)c1cccc(O)c1
Activity [1]: 79.5%

COc1ccc(C(=O)/C=C/c2ccc3ccccc3c2)cc1OC
Activity [1]: 31.5%
IC50 [2]: 23.1 µM

O=C(/C=C/c1cccc2ccccc12)c1ccc(Br)cc1
Activity [1]: 75%

COc1cc(OC)c(C(=O)/C=C/c2ccc3ccccc3c2)c(OC)c1
Activity [1]: 104%

COc1cc(O)c(C(=O)/C=C/c2cccc([N+](=O)[O-])c2)c(OC)c1
Activity [1]: 92%

O=C(/C=C/c1ccc2c(c1)OCO2)c1ccccc1
Activity [1]: 103%

COc1cc(C(=O)/C=C/c2ccc3c(c2)OCO3)cc(OC)c1OC
Activity [1]: 82.4%

O=C(/C=C/c1ccc2c(c1)OCO2)c1ccc([N+](=O)[O-])cc1
Activity [1]: 80.5%

COC1C=C(C(=O)/C=C/c2ccc3ccccc3c2)C=CC1O (centres undefined)
Activity [1]: 61%

COc1ccc(C(=O)/C=C/c2cccc3ccccc23)c(OC)c1
Activity [1]: 80%

COc1cc(O)c(C(=O)/C=C/c2cccc3ccccc23)c(OC)c1
Activity [1]: 84.4%

COc1ccc(C(=O)/C=C/c2ccc3c(c2)OCO3)cc1
Activity [1]: 94%

O=C(/C=C/c1cccc2ccccc12)c1cccc([N+](=O)[O-])c1
Activity [1]: 88%

COc1ccc(C(=O)/C=C/c2ccc3c(c2)OCO3)cc1OC
Activity [1]: 99%

COc1ccc(C(=O)/C=C/c2cccc3ccccc23)cc1
Activity [1]: 82.4%

O=C(/C=C/c1ccc2ccccc2c1)c1ccc(Br)cc1
Activity [1]: 89.2%

O=C(/C=C/c1ccc2c(c1)OCO2)c1ccccc1O
Activity [1]: 103%

O=C(/C=C/c1ccc2ccccc2c1)c1ccccc1O
Activity [1]: 74.6%
